Assay outcomes as filed in PubChem.
Only some compounds are listed: those with a hit (about 3.8% of all), similar ones and a draw of the others.
hERG protect: hERG rescue from dofetilide block, primary screen, cell-based, CHO-hERG, FluxOR thallium flux, dofetilide IC70; dofetilide IC70 present; activation (rescue from dofetilide block), less the hit threshold, % at 10 µM; 310,000 compounds, 0.51% hits; AID 1511, 2009;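 active = activation above the mean of controls blocked by dofetilide plus 5 SD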;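 also: thallium influx through hERG after potassium depolarization seen as dye fluorescence rise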
KCNQ1 block: inhibitors of human KCNQ1 channel, primary screen, cell-based, thallium flux, high-throughput; B-score at 10 µM; CHO-K1 KCNQ1, FluxOR thallium flux fluorescence; stronger effect = higher value; AID 2642, 2010; 310,000 compounds, 1.3% hits; Potassium voltage-gated channel subfamily KQT member 1 (Homo sapiens), P51787;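 active = compounds whose thallium flux B-score, printed positive for inhibition, exceeds three library SD while starting fluorescence stays within three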;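 also: channel opened by potassium depolarization with thallium stimulus after 20 min compound exposure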
KCNQ1 pot: potentiators or activators of KCNQ1 channel, primary screen, cell-based, thallium flux, high-throughput; Potassium voltage-gated channel subfamily KQT member 1 (Homo sapiens), P51787; CHO-K1 KCNQ1, thallium flux FluxOR fluorescence; stronger effect = higher value; B-score at 10 µM; 310,000 compounds, 0.35% hits; AID 2648, 2010;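 active = fluorescence ratio B-score, a plate-corrected score, at least three library SD, with initial intensity B-score within 5 SD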
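System: Stable KCNQ1 CHO-K1 line | Incubation: 90 min dye loading and 20 min compound exposure, both at room temperature | Measure: Ratio B score | Medium: Assay buffer for compound exposure, DMSO matched across wells | Compound dosing: Single-concentration screen | Probe or stimulus: K+/Tl+ depolarizing stimulus | Measured by: Kinetic FluxOR fluorescence, 10 s baseline plus 110 s post-stimulus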
KCNK9 inh: KCNK9 potassium channel inhibitors, primary screen, HEK293 cells, thallium flux; B-score at 10 µM; AID 488922, 2010; 310,000 compounds, 1.2% hits; Potassium channel subfamily K member 9 (Homo sapiens), Q9NPC2; FluxOR thallium flux fluorescence; stronger effect = lower value;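 active = ratio B-score over 3 SD below the library mean, with starting fluorescence within 5 SD of its mean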;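 also: negative B-score means less thallium flux so channel inhibition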
KCNK3 block: human KCNK3 channel inhibitors, primary screen, CHO cells, FluxOR thallium flux, B-score | B-score at 10 µM | 340,000 compounds, 0.84% hits | Potassium channel subfamily K member 3 (Homo sapiens), O14649 | FluxOR fluorescence; stronger effect = lower value | AID 602410, 2012;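 active = B-score under library mean minus 4 SD, starting fluorescence ratio at most library mean plus 5 SD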;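 also: more negative B-score means stronger inhibition of thallium flux through KCNK3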
Target sequence (O14649 whole entry, looked up): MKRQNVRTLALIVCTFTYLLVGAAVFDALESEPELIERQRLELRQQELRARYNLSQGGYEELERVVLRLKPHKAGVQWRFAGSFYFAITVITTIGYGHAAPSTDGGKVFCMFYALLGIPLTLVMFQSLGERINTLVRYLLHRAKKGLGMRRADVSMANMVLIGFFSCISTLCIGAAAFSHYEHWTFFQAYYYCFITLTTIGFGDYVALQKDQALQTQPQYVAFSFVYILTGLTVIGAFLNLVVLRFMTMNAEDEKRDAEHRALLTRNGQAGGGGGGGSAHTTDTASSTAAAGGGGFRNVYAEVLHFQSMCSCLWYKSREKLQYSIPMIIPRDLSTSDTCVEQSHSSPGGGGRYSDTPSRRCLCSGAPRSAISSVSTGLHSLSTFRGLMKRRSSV
Kir21 inh: inhibitors of mouse Kir2.1 inward-rectifier potassium channel; HEK293-Kir2.1, FluxOR thallium flux fluorescence; stronger effect = lower value; B-score at 10 µM; 310,000 compounds, 0.85% hits;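 active = fluorescence ratio B-score at or below minus 3 SD of library scores, with starting-brightness B-score within 2 SD, cut at about -4.2 in these data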;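 also: channel flux triggered by added potassium and thallium sulfate stimulus; B-score of peak minus minimum fluorescence over baseline after thallium stimulus; more negative B-score means stronger Kir2.1 block with less thallium influx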
Hits are given with their value; – = inactive; · = no result shown.

SMILES | hERG protect | KCNQ1 block | KCNQ1 pot | KCNK9 inh | KCNK3 block | Kir21 inh
CCOC(=O)C1=C(C)N=c2s/c(=C/c3ccc(OCC(=O)O)cc3)c(=O)n2C1c1ccc(F)cc1 (stereo not drawn) | – | – | – | – | – | –
CCN(CC)S(=O)(=O)c1cccc(NC(=O)CCNC(=O)NC23CC4CC(CC(C4)C2)C3)c1 | – | 8 | – | – | – | –
CN(c1ccccc1)S(=O)(=O)c1cccc(NC(=O)COc2ccccc2)c1 | · | · | · | · | – | ·
CSc1nc2cc(S(=O)(=O)N3CCOCC3)ccc2s1 | – | – | – | – | – | –
C[C@@H](NC(=O)c1[nH]cnc1C(=O)Nc1nccs1)c1ccccc1 | · | · | · | · | – | ·
COc1ccc(CN(CCC(c2ccc(F)cc2)C2CCOC(C)(C)C2)C(=O)c2ccco2)cc1 (stereo not drawn) | – | – | – | -11 | – | –
Cc1ccc(C)c(SCc2noc(C(=O)NC(C)C)c2C(=O)O)c1 | – | – | 9 | – | – | –
Cc1cc(NC(=O)c2cccnc2)ccc1NC(=O)c1cc2ccccc2o1 | – | – | – | – | – | –
CCN(CC)c1ccc(/C=c2\sc3nc4ccccc4n3c2=O)c(O)c1 | – | 9 | – | – | – | –
NS(=O)(=O)c1ccc(NC(=O)COC(=O)/C=C/c2ccc([N+](=O)[O-])cc2)cc1 | – | – | – | – | – | –
CC1(C)SC(=S)N(NC(=O)Nc2ccccc2)C1N(O)C(=O)Nc1cccc2ccccc12 (stereo not drawn) | – | 9 | – | – | – | –
O=c1c(C(c2ccccc2)c2c(O)sc3ccccc3c2=O)c(O)sc2ccccc12 | – | – | – | -8.2 | – | –
CCOC(=O)c1c(N)sn(-c2ccccc2)c1=S | – | – | – | – | – | –
CCOc1cc(C)c(Cl)cc1S(=O)(=O)NCc1ccc2c(c1)OCO2 | – | – | – | – | – | -6.6
Cc1ccc(-c2cc(-c3ccccc3)nc(N/N=C/c3cccnc3)n2)cc1 | – | – | – | – | – | –
Cc1ccc(OCC(=O)NNC(=S)NC(=O)C(C)(C)C)c(Br)c1 | – | – | 9 | – | – | –
CCC1(C)Cc2c(C#N)c(SC)nc(N3CCOCC3)c2CO1 (stereo not drawn) | – | – | – | – | – | –
CC(/C=C1\SC(=S)N(c2ccc(C(=O)O)cc2)C1=O)=C\c1ccccc1 | 5.1 | – | – | – | – | –
CC(=O)N(Cc1ccccc1C)c1cccc(C)c1C | – | – | – | – | – | -4.6
Cc1ccc(-c2cc(-c3ccccc3Cl)c(C#N)c(N)n2)o1 | – | – | – | – | – | –
CC(Oc1ccccc1)C(=O)Nc1ccc(S(=O)(=O)N2CCOCC2)cc1 (stereo not drawn) | – | – | – | – | – | –
CCN(CC)C(=O)COc1ccc2c3c(c(=O)oc2c1C)CCCC3 | – | – | – | – | – | –
COc1ccc(-c2nc(C#N)c(NC(C)C)o2)cc1 | – | – | – | – | – | –
O=C(c1cccc(C(F)(F)F)c1)C1CCCN(Cc2cccn2-c2ccccn2)C1 (stereo not drawn) | – | 8 | – | – | – | –
COc1cc(-c2c(-c3cccc(C)c3)oc3ccccc23)cc(OC)c1OC | – | – | – | – | – | –
SMILES | hERG protect | KCNQ1 block | KCNQ1 pot | KCNK9 inh | KCNK3 block | Kir21 inh
CCSc1nc(=S)cc(C)[nH]1 | 25.4 | – | 24 | – | – | –
CC1(C)Cc2nc3[nH]c(=S)n(-c4ccccc4)c(=O)c3cc2CO1 | – | – | – | – | – | –
CCN(Cc1ccccc1)CC(O)COC(c1ccc(OC)cc1)c1ccc(OC)cc1 (stereo not drawn) | – | – | – | – | – | -8.8
Cc1ccc(S(=O)(=O)CCC(=O)N2CCN(c3ccccc3O)CC2)cc1 | · | · | · | · | – | ·
CCOc1ccc(C(c2c(NC(=O)c3ccco3)sc(C)c2C)N2CCOCC2)cc1 (stereo not drawn) | · | · | · | · | -11 | ·
CCOc1ccc(OCc2ccc(C(=O)N3CCOCC3)cc2)cc1 | – | – | – | – | – | –
O=C(CN1CCCc2ccccc21)N/N=C/c1c(O)ccc2ccccc12 | – | 7 | – | – | – | –
CCn1c(CNc2ccc(Cl)cc2)nnc1SCC(=O)OC1CCCCC1 | – | – | – | – | – | -6.6
O=C(COc1ccccc1Cl)N(Cc1cccs1)C1CCS(=O)(=O)C1 (stereo not drawn) | – | – | – | – | – | –
COC(=O)NNC(=O)C(c1ccccc1)c1ccccc1 | – | – | – | – | – | –
O=S(=O)(Nc1cccc(-c2cn3c(n2)SCC3)c1)c1ccccc1F | – | – | – | – | – | –
Cc1ccc(CCNC(=O)C23CN(Cc4ccccc4)CC2C(c2ccc([N+](=O)[O-])cc2)=NO3)cc1 (stereo not drawn) | – | – | – | – | – | –
Cc1cccc(-c2n[nH]c(=S)n2/N=C/c2cccs2)c1 | – | – | 9 | – | – | –
C=CCC(C)(NCc1ccccc1)c1ccc(C)cc1 (stereo not drawn) | – | – | – | – | – | -4.88
Cc1cnc(CN2CCc3c([nH]c4ccccc34)C2C2CCCCC2)[nH]1 (stereo not drawn) | – | – | – | – | – | –
CCn1c(CCNC(=O)c2ccc(OC)cc2)nnc1SCc1ccc(Cl)c(Cl)c1 | – | – | – | – | – | -6.5
Cc1cccc(NC(=O)CSCC(=O)Nc2cc(Cl)ccc2N2CCN(C)CC2)c1 | – | – | – | – | – | -4.6
C[C@H]1CC[C@H]2C(=O)N3[C@H](c4ccccc4Br)[C@@H](C)CC[C@H]3C(=O)N2[C@@H]1c1ccccc1Br | – | – | – | -9.6 | · | –
Cc1ccc(NC(=O)c2sccc2-n2cccc2)c(C)c1 | – | – | – | -8.1 | – | –
CC(/C=C1\SC(=S)N(NC(=O)c2ccc(C)cc2)C1=O)=C\c1ccccc1 | – | – | – | – | – | –
CNC(=O)c1ccccc1NC(=O)c1ccc(C)c(S(=O)(=O)N2CCCCC2)c1 | 8.7 | – | – | – | – | –
O=S(=O)(c1ccc(Br)cc1)N1CCN(c2ccc3nnc(-c4ccccc4)n3n2)CC1 | – | – | – | – | – | –
O=C(NN1C(=O)C2C3c4ccccc4C(c4ccccc43)[C@@H]2C1=O)c1ccccc1 (stereo partly drawn) | – | – | – | – | – | –
CCOC(=O)N1CCN(c2nc(N(c3ccccc3)c3ccccc3)nc(-n3ccnc3)n2)CC1 | – | 8 | – | – | · | –
